One assay deals with C8166. Put plainly: Inhibitory concentration against cell culture of Human T-cell line c8166 infected with HIV-1 IIIB strain was determined. The format is functional, cell-based.
The target of assay [1] is Human immunodeficiency virus type 1 reverse transcriptase (Human immunodeficiency virus 1, UniProt Q72547, E138K). Put plainly: Inhibitory concentration against mutant reverse transcriptase of E138K was determined which is in turn resistant to TSAO. Put shortly: (§1)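 The enzyme was either p66/p51 heterodimer purified to near homogeneity or crude E. coli lysate containing the mutant RT. Inhibitory concentration was measured in an RT enzyme assay.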

For assay [2], the target named is Human immunodeficiency virus type 1 reverse transcriptase (Human immunodeficiency virus 1, UniProt Q72547). Put plainly: Inhibitory concentration against HIV-1 wild type Reverse transcriptase (RT).
The target of assay [3] is Human immunodeficiency virus type 1 reverse transcriptase (Human immunodeficiency virus 1, UniProt Q72547, K103N). Put plainly: Inhibitory concentration against mutant reverse transcriptase of K103N was determined which is in turn resistant to pyridinones. Put shortly: as §1
Assay [4] has as its target Human immunodeficiency virus type 1 reverse transcriptase (Human immunodeficiency virus 1, UniProt Q72547, L100I). Put plainly: Inhibitory concentration against mutant reverse transcriptase of L100I was determined which is in turn resistant TIBO. Summed up:
as §1

Assay [5] has as its target Human immunodeficiency virus type 1 reverse transcriptase (Human immunodeficiency virus 1, UniProt Q72547, P236L). Put plainly: Inhibitory concentration against mutant reverse transcriptase of P236L was determined which is in turn resistant to BHAP. Put shortly:
as §1

The target of assay [6] is Human immunodeficiency virus type 1 reverse transcriptase (Human immunodeficiency virus 1, UniProt Q72547, Y181C). Put plainly: Inhibitory activity against HIV-1 Y181C Reverse transcriptase (RT). Put shortly: as §1

The structures appear in SMILES notation.

Consider `CCN1c2ncccc2C(=O)N(C)c2ccc(-c3ccc(N)cc3)nc21`, for which the IC50 in the assay with C8166 was found to be 550 nM; in assay [1], 60 nM; in assay [2], 40 nM; in assay [3], 260 nM; in assay [4], 570 nM; in assay [5] it was 260 nM. Besides, in assay [6], inhibition was half-maximal at 120 nM (IC50).

Regarding `CCN1c2ncccc2C(=O)N(C)c2ccc(/C=C/C(N)=O)nc21`, the IC50 in assay [2] was 250 nM; in assay [6], 2400 nM.

Regarding `CCN1c2ncccc2C(=O)N(C)c2ccc(N3CCCCC3)nc21`, the figures for the IC50 in assay [2] and in assay [6] were 300 nM and over 1000 nM, respectively.

For the compound `CCN1c2ncccc2C(=O)N(C)c2ccc(-c3ccc(O)nc3)nc21`, the IC50 was 1100 nM in assay [2] and over 1000 nM in assay [6].

Turning to `CCN1c2ncccc2C(=O)N(C)c2ccc(-c3ccccn3)nc21`, the IC50 in assay [2] was found to be 180 nM; in assay [6] it was 1600 nM.

With `CCN1c2ncccc2C(=O)N(C)c2ccc(N(C)C)nc21`, the figures for the IC50 in assay [2] and in assay [6] were 70 nM and 770 nM, respectively.

Turning to `CCN1c2ncccc2C(=O)N(C)c2ccc(-c3cnco3)nc21`, the IC50 was determined as 110 nM in assay [2] and 560 nM in assay [6].

Turning to `CN1C(=O)c2cccnc2N(C2CC2)c2nc(Br)ccc21`, the IC50 in assay [2] came to 30 nM; in assay [6], 2100 nM.

For the compound `CN1C(=O)c2cccnc2N(C2CC2)c2nc(-c3ccncc3)ccc21`, the IC50 came out at 150 nM in assay [2] and 320 nM in assay [6].

For the compound `CCN1c2ncccc2C(=O)N(C)c2ccc(NC)nc21`, the results for the IC50 in assay [2] and in assay [6] were 190 nM and 710 nM, respectively.

`CCN1c2ncccc2C(=O)N(C)c2ccc(-c3ccc[nH]3)nc21`: the IC50 in assay [2] and in assay [6] was 70 nM throughout.

On to `CCN1c2ncccc2C(=O)N(C)c2ccc(N3CCOCC3)nc21`, for which the IC50 in assay [2] is 400 nM; in assay [6], over 1000 nM.

As for `CCN1c2ncccc2C(=O)N(C)c2ccc(-c3ccsc3)nc21`, the 50% inhibitory concentration (IC50) was 100 nM in assay [2] and 300 nM in assay [6].

For the compound `CCN1c2ncccc2C(=O)N(C)c2ccc(-c3ncco3)nc21`, the IC50 is 220 nM in assay [2] and 820 nM in assay [6].

For the compound `CCN1c2ncccc2C(=O)Nc2c(C)cc(C(C)(C)C)nc21`, the IC50 in assay [2] and in assay [6] was over 1000 nM in each case.

On to `CCN1c2ncccc2C(=O)N(C)c2ccc(/C=C/C(=O)OC)nc21`, for which the IC50 is 180 nM in assay [2] and 670 nM in assay [6].

For the compound `CCN1c2ncccc2C(=O)N(C)c2cccnc21`, in assay [6], half-maximal inhibition (IC50) required 2200 nM.

On to `CCN1c2ncccc2C(=O)N(C)c2ccc(N3CCCC3)nc21`, for which the values for the IC50 in assay [2] and in assay [6] were 20 nM and 3800 nM, respectively.

As to `CCN1c2ncccc2C(=O)N(C)c2ccc(C)nc21`, the IC50 worked out at 120 nM in assay [2] and 1200 nM in assay [6].

On to `CN1C(=O)c2cccnc2N(C2CC2)c2nc(-c3cccnc3)ccc21`, for which the figures for the IC50 in assay [2] and in assay [6] were 180 nM and 440 nM, respectively.

In the case of `CCN1c2ncccc2C(=O)Nc2c(C)cc(Cl)nc21`, the IC50 in assay [2] was 10 nM; in assay [6] it was 800 nM.

In the case of `CCN1c2ncccc2C(=O)N(C)c2ccc(N3CC=CC3)nc21`, the values for the IC50 in assay [2] and in assay [6] were 30 nM and 640 nM, respectively.

Take `CCN1c2ncccc2C(=O)N(C)c2ccc(-c3cccc(O)c3)nc21`: the IC50 in assay [2] came to 100 nM; in assay [6] it was 180 nM.

Take `CCN1c2ncccc2C(=O)Nc2c(C)cc(N3CCC(O)C3)nc21` (stereo not given): the IC50 in assay [2] is 40 nM; in assay [6] it was over 1000 nM.

Consider `C#Cc1ccc2c(n1)N(CC)c1ncccc1C(=O)N2C`, for which the IC50 is 140 nM in assay [2] and 420 nM in assay [6].

As for `CCN1c2ncccc2C(=O)N(C)c2ccc(Cl)nc21`, the IC50 in the assay with C8166 was found to be 160 nM; in assay [1] it was 120 nM; in assay [2], 80 nM; in assay [3] it was 1100 nM; in assay [5], 20 nM; in assay [6], 210 nM.

As to `CCN1c2ncccc2C(=O)N(C)c2ccc(-c3ccc(OC)cc3)nc21`, the concentration for half-maximal inhibition (IC50) in assay [2] came to 1400 nM; in assay [6], 3200 nM.

As for `CCN1c2ncccc2C(=O)N(C)c2ccc(-c3ncc[nH]3)nc21`, the results for the concentration for half-maximal inhibition (IC50) in assay [2] and in assay [6] were 130 nM and 190 nM, respectively.

Take `CCN1c2ncccc2C(=O)Nc2c(C)cc(C(C)C)nc21`: the IC50 in assay [2] was 1000 nM; in assay [6] it was over 1000 nM.

Take `CCN1c2ncccc2C(=O)Nc2c(C)cc(C)nc21`: the IC50 in assay [2] is 20 nM; in assay [6], over 1000 nM.

Take `Cc1cc(Cl)nc2c1NC(=O)c1cccnc1N2C1CC1`: the values for the half-inhibitory concentration (IC50) in assay [2] and in assay [6] were 20 nM and 780 nM, respectively.

With `CCN1c2ncccc2C(=O)N(C)c2ccc(OC)nc21`, the IC50 in assay [2] came out at 40 nM; in assay [6], 600 nM.

Turning to `CCN1c2ncccc2C(=O)Nc2c(C)cc(N(C)CCO)nc21`, the IC50 was 10 nM in assay [2] and over 1000 nM in assay [6].

Regarding `CCN1c2ncccc2C(=O)Nc2c(C)cc(N3CCSCC3)nc21`, the IC50 in assay [2] is 150 nM; in assay [6], over 1000 nM.

Regarding `CCN1c2ncccc2C(=O)N(C)c2ccc(-c3cccs3)nc21`, the results for the IC50 in assay [2] and in assay [6] were 140 nM and 420 nM, respectively.

In the case of `COc1ccc2c(n1)N(C1CC1)c1ncccc1C(=O)N2C`, the IC50 stood at 120 nM in assay [2] and 1100 nM in assay [6].

For `CCN1c2ncccc2C(=O)N(C)c2ccc(-c3ccco3)nc21`, the IC50 was 110 nM in assay [2] and 160 nM in assay [6].

Regarding `CCN1c2ncccc2C(=O)N(C)c2ccc(-c3cncs3)nc21`, the values for the IC50 in assay [2] and in assay [6] were 380 nM and 1100 nM, respectively.

`CCN1c2ncccc2C(=O)N(C)c2ccc(-c3cc[nH]n3)nc21`: the half-inhibitory concentration (IC50) in assay [2] amounted to 390 nM; in assay [6] it was 290 nM.

Turning to `CCN1c2ncccc2C(=O)Nc2c(C)cc(NCCCO)nc21`, the half-inhibitory concentration (IC50) in assay [2] is 90 nM; in assay [6], over 1000 nM.

Take `CCN1c2ncccc2C(=O)N(C)c2ccc(-c3ccccc3OC)nc21`: the figures for the IC50 in assay [2] and in assay [6] were 820 nM and 2500 nM, respectively.

On to `C/C=C/Nc1ccc2c(n1)N(CC)c1ncccc1C(=O)N2C`, for which the IC50 in assay [2] was 390 nM; in assay [6], over 1000 nM.

Turning to `CCN1c2ncccc2C(=O)N(C)c2ccc(-c3cccc(OC)c3)nc21`, the IC50 in assay [2] was found to be 150 nM; in assay [6], 210 nM.

Turning to `CCN1c2ncccc2C(=O)N(C)c2ccc(-c3cnc[nH]3)nc21`, the IC50 was 3700 nM in assay [2] and 740 nM in assay [6].

With `CCN1c2ncccc2C(=O)Nc2c(C)cc(NCCO)nc21`, the IC50 in assay [2] is 90 nM; in assay [6], over 1000 nM.

Consider `CCN1c2ncccc2C(=O)N(C)c2ccc(-c3cn[nH]c3)nc21`, for which the IC50 with C8166 worked out at 40 nM; in assay [1] it was 50 nM; in assay [2], 20 nM; in assay [3] it was 80 nM; in assay [4] it was 2500 nM; in assay [5] it was 130 nM. In assay [6], half-maximal inhibition (IC50) required 60 nM.

For the compound `CCN1c2ncccc2C(=O)N(C)c2ccc(-c3ccc(O)cc3)nc21`, the IC50 in the assay on C8166 came to 300 nM; in assay [1], 60 nM; in assay [2], 70 nM; in assay [3] it was 10 nM; in assay [4], 500 nM; in assay [5] it was 1 nM. In addition, the IC50 in assay [6] was 270 nM.

For `CCN1c2ncccc2C(=O)N(C)c2ccc(N)nc21`, the IC50 in assay [2] and in assay [6] was over 1000 nM throughout.

With `CCN1c2ncccc2C(=O)N(C)c2ccc(-c3nccs3)nc21`, the half-maximal inhibitory concentration (IC50) came out at 100 nM in assay [2] and 240 nM in assay [6].

Consider `CCc1cc(C)c2c(n1)N(CC)c1ncccc1C(=O)N2`, for which the figures for the IC50 in assay [2] and in assay [6] were 90 nM and 1700 nM, respectively.

For the compound `CCN1c2ncccc2C(=O)Nc2c(C)cc(SC)nc21`, the IC50 in assay [2] was 20 nM; in assay [6], over 1000 nM.

For `CCN1c2ncccc2C(=O)N(C)c2ccc(=O)[nH]c21`, the IC50 is 470 nM in assay [2] and over 1000 nM in assay [6].

On to `CN1C(=O)c2cccnc2N(C2CC2)c2nc(Cl)ccc21`, for which the half-maximal inhibitory concentration (IC50) in assay [6] was 920 nM.

In the case of `CCN1c2ncccc2C(=O)N(C)c2ccc(-n3cccc3)nc21`, the values for the IC50 in assay [2] and in assay [6] were 90 nM and 210 nM, respectively.

`CN1C(=O)c2cccnc2N(C2CC2)c2nc(-c3cc[nH]c3)ccc21`: the IC50 was 50 nM in assay [2] and 60 nM in assay [6].

For `CCN1c2ncccc2C(=O)N(C)c2ccc(-c3ccccc3)nc21`, the IC50 in assay [2] amounted to 230 nM; in assay [6], 1400 nM.

For the compound `CCNc1ccc2c(n1)N(CC)c1ncccc1C(=O)N2C`, the IC50 was 230 nM in assay [2] and 1300 nM in assay [6].

As for `CCN1c2ncccc2C(=O)N(C)c2ccc(-n3cccn3)nc21`, the half-inhibitory concentration (IC50) in assay [2] turned out to be 310 nM; in assay [6] it was 560 nM.

Consider `CCN1c2ncccc2C(=O)Nc2c(C)cc(F)nc21`, for which the half-inhibitory concentration (IC50) in assay [2] stood at 20 nM; in assay [6] it was 850 nM.

For `Cc1cc(C)c2c(n1)N(C1CC1)c1ncccc1C(=O)N2`, the results for the IC50 in assay [2] and in assay [6] were 70 nM and 1200 nM, respectively.

For the compound `CCN1c2ncccc2C(=O)N(C)c2ccc(-c3ccc(OC)nc3)nc21`, the IC50 in assay [2] came to 1200 nM; in assay [6], 3000 nM.

Consider `CCN1c2ncccc2C(=O)Nc2c(C)ccnc21`, for which the IC50 in assay [2] stood at 40 nM; in assay [6] it was 1800 nM.

In assay [6], `CCN1c2ncccc2C(=O)N(C)c2ccc(-c3cccc(N)c3)nc21` had an IC50 of 560 nM.

With `Cc1ccnc2c1NC(=O)c1cccnc1N2C1CC1` [NEVIRAPINE], the IC50 in the assay on C8166 was determined as 40 nM.

`CCN1c2ncccc2C(=O)N(C)c2ccc(-c3ccoc3)nc21`: the IC50 was found to be 40 nM in assay [2] and 110 nM in assay [6].
